Assay results published in paper PMC6528680 (Journal of natural products, 2019).
Read-outs that look alike come from different tables or passages of the source.

Legend:
[1] = format: in vivo, mice (C57BL/6J, C3H/HeJ, mps/mps); settings: for concentration at 20 min: mouse, ip, 100 mg/kg
Method in brief: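 Test compound dosed IP at 100 mg/kg in DMSO to 15-week female BL/6J, female HeJ and male mps/mps mice (n=3–5/group). Blood and marrow were taken under isoflurane at 20 min. Marrow pellets were resuspended in 50 mM sodium acetate pH 5 and held 2 h on ice, then supernatants were kept. Serum was acidified to pH 5, and aglycone and glucuronide were measured by HLB solid-phase extraction and LC/MS. Mean ± SEM.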

[2] = format: in vivo, mice (C57BL/6J, C3H/HeJ); settings: mouse, po, 500 mg/kg
Method in brief: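 Oral gavage of 500 mg/kg in DMSO to C57BL/6J and C3H/HeJ mice (n=3–4/group), with sampling at 30 min under isoflurane. Marrow pellets were suspended in 50 mM sodium acetate pH 5 for 2 h on ice and centrifuged. Serum was acidified to pH 5 with HCl before HLB extraction and LC/MS. Marrow concentrations were corrected to pellet volume, assuming density 1.06 g/ml. Mean ± SEM.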

GUSB [3] = biological target: T1, GUSB (Mus musculus, UniProt P12265); format: biochemical, C57BL/6J mice; settings: 0.5 μM curcumin-glucuronide added ex vivo, sodium acetate buffer 50 mM pH 5, 2 h
T1 sequence (P12265 23-648): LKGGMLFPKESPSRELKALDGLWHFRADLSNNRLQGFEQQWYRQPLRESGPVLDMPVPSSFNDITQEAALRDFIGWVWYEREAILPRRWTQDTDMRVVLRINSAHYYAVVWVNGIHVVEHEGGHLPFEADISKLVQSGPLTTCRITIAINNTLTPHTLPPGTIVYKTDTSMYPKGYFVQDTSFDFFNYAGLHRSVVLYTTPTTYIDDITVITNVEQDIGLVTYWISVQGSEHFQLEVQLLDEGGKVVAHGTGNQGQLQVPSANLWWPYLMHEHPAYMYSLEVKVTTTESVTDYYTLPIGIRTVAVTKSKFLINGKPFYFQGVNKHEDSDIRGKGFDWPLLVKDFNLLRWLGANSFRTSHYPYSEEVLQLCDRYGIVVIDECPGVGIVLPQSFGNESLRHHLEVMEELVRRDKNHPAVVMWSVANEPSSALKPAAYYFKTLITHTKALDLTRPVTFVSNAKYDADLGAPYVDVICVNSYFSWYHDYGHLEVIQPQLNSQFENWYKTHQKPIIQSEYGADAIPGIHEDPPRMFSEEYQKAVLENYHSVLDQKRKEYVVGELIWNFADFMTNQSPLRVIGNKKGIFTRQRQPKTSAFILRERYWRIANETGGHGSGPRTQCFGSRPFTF

rh-HPSE = biological target: T2, rh-HPSE (Homo sapiens, UniProt Q9Y251); assay: Deconjugation of curcumin-glucuronide by recombinant enzyme; format: biochemical; settings: 5 μg/mL (100 nM) enzyme, 459 nM substrate, 24 h, 37°C, pH 5
T2 sequence (Q9Y251 158-543 limits assumed): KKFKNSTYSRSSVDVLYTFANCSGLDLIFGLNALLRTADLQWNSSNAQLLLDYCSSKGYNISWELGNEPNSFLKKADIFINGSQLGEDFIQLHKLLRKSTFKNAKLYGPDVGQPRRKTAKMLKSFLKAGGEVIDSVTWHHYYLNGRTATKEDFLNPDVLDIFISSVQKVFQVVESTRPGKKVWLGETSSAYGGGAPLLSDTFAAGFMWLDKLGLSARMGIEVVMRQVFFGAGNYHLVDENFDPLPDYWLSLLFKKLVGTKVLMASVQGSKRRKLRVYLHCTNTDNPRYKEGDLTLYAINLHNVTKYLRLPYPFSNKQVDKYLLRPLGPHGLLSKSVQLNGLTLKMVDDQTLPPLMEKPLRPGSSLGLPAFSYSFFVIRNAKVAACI
T2 sequence (Q9Y251 36-109 limits assumed): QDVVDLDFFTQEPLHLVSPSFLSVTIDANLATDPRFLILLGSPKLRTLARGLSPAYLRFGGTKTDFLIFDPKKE
Method in brief: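 Recombinant human enzyme was incubated with synthesized glucuronide substrate in an enzyme-optimized pH 5 buffer for 24 h at 37°C. Activity was taken from quantitation of the remaining glucuronide substrate and the released aglycone product. n=3–6 per group.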

[4] = test system: RANKL-stimulated osteoclast formation in RAW 264.7 cells; assay: RANKL-stimulated osteoclastogenesis assay; format: cell-based, murine; settings: even at 10-fold higher doses than the curcumin IC50
Method in brief: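 RAW 264.7 cells were seeded at 5×10^3/well in DMEM with 10% FBS and 1% pen/strep and left to adhere overnight at 37°C, 5% CO2. They were pretreated 4 h with the test compound, then stimulated with recombinant mouse RANKL (50 ng/mL final) for 72 h at 37°C. TRAP-positive multinucleated osteoclasts were counted. n=4/group, mean ± SEM.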

GUSB [5] = biological target: T1, GUSB; format: biochemical, C57BL/6NJ mice; settings: 10 μM added in vitro, 2 h, 37°C, physiologic pH

concentration at 20 min ([1]; female, C3H/HeJ, bone marrow suspension): 2.7 µM
concentration at 20 min ([1]; female, C3H/HeJ, serum): 92.1 µM
concentration at 20 min ([1]; female, C57BL/6J, bone marrow suspension): 1.3 µM
concentration at 20 min ([1]; female, C57BL/6J, serum): 92.7 µM
concentration at 20 min ([1]; male, mps/mps, serum): 151 µM
Increase of bone marrow curcumin-glucuronide concentrations vs BL/6J ([1]; mps/mps mice, IP curcumin): 4 fold
concentration at 30 min ([2]; C57BL/6J, bone marrow suspension): 0.36 µM
concentration at 30 min ([2]; C57BL/6J, serum): 82.7 µM
concentration at 30 min ([2]; male, C3H/HeJ, bone marrow suspension): 1.19 µM
concentration at 30 min ([2]; male, C3H/HeJ, serum): 80 µM
Deconjugation by soluble GUSB activity in cell-free marrow fractions (GUSB [3]): sufficient to deconjugate
Deconjugation in conditioned media from bone marrow cells (GUSB [5]): forming detectable aglycone curcumin
SMILES: COc1cc(/C=C/C(=O)CC(=O)/C=C/c2ccc(O[C@@H]3O[C@H](C(=O)O)[C@@H](O)[C@H](O)[C@H]3O)c(OC)c2)ccc1O [curcumin-glucuronide]
Ability of HPSE to deconjugate curcumin glucuronide (rh-HPSE): only GUSB and KL were able to deconjugate
Effect on RANKL-stimulated osteoclast formation [4]: without effect
